# From PubChem BioAssay
# Only some compounds are listed: those with a hit (about 2.1% of all), similar ones and a draw of the others.
# CHRM1 antagonist: antagonists of human M1 muscarinic receptor. P11229. CHO-K1 hM1, Fluo-8 calcium fluorescence, ACh EC80 antagonist. inhibition, % at 3 µM. hit rate 1.3% among 360,000. AID 588852;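 active = percent inhibition above its own plate's cutoff, namely the mean of that plate's compound wells plus 3 SD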;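 also: peak over basal fluorescence ratio during 140 s after agonist addition; 0% = ACh EC80 plus DMSO and 100% = DMSO alone without agonist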
# M5 PAM: potentiates acetylcholine response at human M5 receptor; activation, % at 3 µM; hit rate 0.3% among 360,000; CHO-K1 hM5, Fluo-8 calcium, ACh EC20 PAM; 0% = ACh EC20, 100% = ACh EC100;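 active = activation above the run cutoff, the mean activation of all test compounds plus 3 SD, cut at about 18% in these data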
# Target sequence (P08912 whole entry, looked up): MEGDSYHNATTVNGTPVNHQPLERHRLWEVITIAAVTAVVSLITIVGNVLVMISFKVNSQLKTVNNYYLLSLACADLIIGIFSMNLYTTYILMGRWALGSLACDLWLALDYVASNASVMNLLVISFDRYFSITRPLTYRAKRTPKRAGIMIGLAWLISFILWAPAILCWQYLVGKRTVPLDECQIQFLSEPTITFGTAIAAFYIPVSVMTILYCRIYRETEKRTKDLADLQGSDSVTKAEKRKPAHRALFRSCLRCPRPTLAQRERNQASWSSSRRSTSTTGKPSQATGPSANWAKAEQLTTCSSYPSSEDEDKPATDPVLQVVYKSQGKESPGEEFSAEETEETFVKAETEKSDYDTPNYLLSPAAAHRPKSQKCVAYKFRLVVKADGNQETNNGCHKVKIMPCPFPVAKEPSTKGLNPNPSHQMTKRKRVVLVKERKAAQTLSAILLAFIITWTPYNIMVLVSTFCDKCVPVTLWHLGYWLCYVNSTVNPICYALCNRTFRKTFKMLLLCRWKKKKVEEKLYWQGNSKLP
#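 System – CHO-K1 hM5 cells · Compound – 3 µM, single dose · Incubation – compound preincubation 140 s before EC20 acetylcholine addition · Technique – Fluo-8 calcium fluorescence · Measure – Max/basal fluorescence ratio as % of EC20–EC100 ACh window · Benchmarks – low control EC20 acetylcholine (0%), high control EC100 acetylcholine (100%) · Replication – singlicate, one well per test compound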
# CHRM1 PAM: human CHRM1 positive allosteric modulation; CHO-K1 hM1, Fluo-8 calcium fluorescence, ACh EC20; 0% = ACh EC20, 100% = maximal ACh; hit rate 0.088% among 360,000; activation, % at 3 µM; AID 588819; in the data active = activation above about 19%, passing the limit was not always enough
# M1 ag: activates human CHRM1 receptor | CHO-K1 hM1, Fluo-8 calcium fluorescence, agonist mode; 0% DMSO, 100% acetylcholine EC100 | activation, % at 3 µM | AID 588814 | hit rate 0.33% among 360,000;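 active = activation above the run's mean compound activation plus 3 SD, cut at about 16% in these data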;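 also: peak over basal fluorescence ratio within a 140 s kinetic read after compound addition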
# M5 antag: CHRM5 antagonism in calcium assay | CHO-hM5 cells, Fluo-8 calcium fluorescence, ACh EC80 | inhibition, % at 3 µM | hit rate 0.59% among 360,000 | AID 624040;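 active = inhibition above a per-plate cutoff, the mean of that plate's test compounds plus 3 SD, cut at about 27% in these data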;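 also: 0% = acetylcholine EC80 with DMSO and 100% = DMSO without agonist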
# CHRM5 agonist: agonists of human muscarinic M5 receptor (CHRM5). AID 624037. CHO-K1 hM5 cells, Fluo-8 calcium fluorescence; 0% DMSO wells, 100% maximal acetylcholine response. hit rate 0.19% among 360,000. activation, % at 3 µM. P08912;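 active = activation above the run's mean over test compounds plus 3 SD, cut at about 23% in these data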;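 also: signal is peak over basal fluorescence ratio across the kinetic read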
# * hit, by the source's call.
SMILES,CHRM1 antagonist,M5 PAM,CHRM1 PAM,M1 ag,M5 antag,CHRM5 agonist
CCN1CCN(CCCN(Cc2ccco2)C(=S)Nc2cccc(Cl)c2C)CC1,18,1,-11,-8,2,-13
Cc1ccc(C2=N/C(=C\N3CCCCC3)C(=O)O2)cc1,-3,3,12,-6,-11,-6
CN(c1ccccc1)c1ccc(/C=C/[N+](=O)[O-])cc1,64*,-8,-8,23*,71*,44*
CCOC(=O)N1CCC(N2CCCC(C(=O)c3cc(C)c(OC)c(C)c3)C2)CC1 (configuration not stated),78*,-20,-27,-11,36*,-11
C[C@H](NC(=O)c1ccc(C(C)(C)C)cc1)C(=O)N1CCN(C/C=C/c2ccccc2)CC1,46*,-7,-16,38*,5,-6
COc1ccc(-n2nc(C(=O)NCC(=O)N3CCN(c4ccccn4)CC3)c3ccccc3c2=O)cc1OC,37*,-23,-13,-5,19,1
CC1CCN(S(=O)(=O)c2ccc([N+](=O)[O-])cc2)CC1,0,4,-5,-8,4,-18
Cc1ccccc1/C=N/NC(=O)c1cccnc1,-34,-6,27*,3,5,0
CN1CCN(C(=O)N2c3ccccc3C=Cc3ccccc32)CC1,94*,-25,-24,-5,98*,-13
COc1ccc(C(=O)OCC[N+]2(C)CCOCC2)cc1,2,6,1,-7,8,-9
Cc1ccc(NS(=O)(=O)c2ccc(-n3cccn3)cc2)cc1Cl,-4,1,2,-3,6,3
COc1cccc(C(=O)Oc2cc3c4c(c2)C(C)=CC(C)(C)N4C(=O)C3=O)c1,3,0,-1,-7,46*,57*
COc1ccc(OC)c(-c2nnc3n2N=C(c2ccc(OC(F)F)c(OCC4CC4)c2)CS3)c1,40*,-40,-30,-10,21,-9
COC(=O)CSc1nc2c(c(=O)n(C)c(=O)n2C)n1CCCc1ccccc1,-10,-4,-1,-2,-1,-1
COc1ccc(NC(=S)N(CCN2CCCCC2)Cc2ccco2)cc1,4,2,-4,-8,8,-16
COC(=O)C1CSC(C(=O)OC)N1C(=O)CN1CC(C)OC(C)C1 (configuration not stated),-7,-2,8,-2,5,0
CC(C)(C)Nc1c([N+](=O)[O-])c(=O)sc2ccccc12,-9,4,12,-3,-1,0
O=C(CSc1n[nH]c(=O)n1C1CC1)Nc1ccc(Cl)c(Cl)c1,-22,-3,9,1,7,4
CN(C)c1nc(N(C)C)nc(N2CCCCC2)n1,22*,1,-1,-5,0,0
Cc1cc(NC(=O)COc2nnc(-c3ccccc3)c3ccccc23)no1,4,-2,2,-3,-6,-5
O=C(COC(=O)c1ccccc1O)Nc1ccc(N2CCOCC2)cc1,4,3,-3,-3,3,4
Cc1csc(SCc2nnc(-c3ccc(Cl)cc3)o2)n1,-8,1,6,-4,-1,-1
O=Cc1cc([N+](=O)[O-])ccc1N1CCN(Cc2ccc3c(c2)OCO3)CC1,35*,-15,-30,-6,10,-4
O=S(=O)([O-])CCC[n+]1ccc(Oc2ccccc2)cc1,-10,-9,6,1,17,-4
CCN1C(=O)c2cccc3c(NC(=O)c4cccc(N5C(=O)CCC5=O)c4)ccc1c23,-6,-9,-2,-3,1,3
SMILES,CHRM1 antagonist,M5 PAM,CHRM1 PAM,M1 ag,M5 antag,CHRM5 agonist
CN1CC(=O)N(CC(=O)NCc2ccc(F)cc2)c2ccccc2C1=O,-3,7,5,-4,-1,-4
CCC(C(=O)NCc1ccccc1OC)n1nc(C)n2c(cc3occc32)c1=O (configuration not stated),-6,-2,7,-4,-1,-12
Cc1cccnc1C(NC(=O)C1CCN(Cc2ccc3ccccc3n2)CC1)c1ccc(Cl)cc1 (configuration not stated),31*,-10,-24,-8,0,-2
COc1ccc(-c2oc(NC(=O)CSc3ncn[nH]3)c(C#N)c2-c2ccc(OC)cc2)cc1,-8,2,3,-2,1,4
C[C@@]12C(=O)Nc3ccccc3C(=O)N1[C@H]1c3cc(Cl)ccc3OC[C@@H]1[C@@H]2c1ccccc1,33*,-23,-28,-5,9,-7
O=C(Nc1ccc(Cl)cc1)Nc1ccc(N2CCCC2)c(S(=O)(=O)Nc2ccccc2Cl)c1,12,-15,-5,-7,27*,-1
CCC(C)c1ccccc1OCCOCCN1CCCC1 (configuration not stated),18,-11,-17,-8,0,-7
O=C(Nc1cc(=O)c2ccccc2o1)N1CCOCC1,31*,-9,-14,1,13,6
COC(=O)c1ccc(OCCCCN(C)Cc2ccccc2)cc1,31*,3,-22,-8,-6,-21
O=C(CSc1ccc(Cl)cc1)Nc1cccc(-c2nnc(-c3ccco3)o2)c1,-5,-4,15,-5,13,0
CCOC(=O)CC(NC(=O)c1ccco1)c1ccc(OC)cc1 (configuration not stated),-3,21*,1,-1,-2,-4
CCOc1ccc(C(=O)Nc2ccccc2OC(F)F)cc1,-14,12,10,-4,3,-7
O=C(Nc1nnc(S(=O)(=O)N2CCCCCC2)s1)c1ccccc1F,31*,-10,-16,0,1,4
CN1\C(=C/C=C/C=C/C=[N+](C)C)C(C)(C)c2ccccc21,47*,-9,-20,53*,9,38*
CSc1ccc(CCNC(=O)c2ccc(CS(=O)Cc3ccccc3Cl)o2)cc1 (configuration not stated),17,-13,-13,3,21,-1
CCOC(=O)c1ccccc1-n1c(C)cc(C2N=C(N)Nc3nc4ccccc4n32)c1C (configuration not stated),81*,-22,-37,-15,9,-7
CSc1nc2c(cc1C#N)CCCCC2,30*,-13,-26,-8,5,-10
Cc1cc(C)cc(OCC(=O)Nc2ccc(N3CCCC3)cc2)c1,56*,-2,-36,-12,4,-1
CN1CCN(c2ccc(NC(=S)NC(=O)c3cccc4c(Cl)cccc34)cc2)CC1,37*,-11,-30,-13,13,-8
